# In ChEMBL document CHEMBL1777748 (Bioorg Med Chem Lett, 2011):
# pIC50: −log10 of the molar value. Calls of active or inactive are those of the source. The rule behind the calls is not given here.
# What was measured:
# [1] = molecular target: T1, Prostaglandin D2 receptor 2 (Homo sapiens, UniProt Q9Y5Y4); assay: Displacement of [3H]-PGD2 from CRTh2 receptor by scintillation proximity assay
# T1 sequence (Q9Y5Y4 whole entry): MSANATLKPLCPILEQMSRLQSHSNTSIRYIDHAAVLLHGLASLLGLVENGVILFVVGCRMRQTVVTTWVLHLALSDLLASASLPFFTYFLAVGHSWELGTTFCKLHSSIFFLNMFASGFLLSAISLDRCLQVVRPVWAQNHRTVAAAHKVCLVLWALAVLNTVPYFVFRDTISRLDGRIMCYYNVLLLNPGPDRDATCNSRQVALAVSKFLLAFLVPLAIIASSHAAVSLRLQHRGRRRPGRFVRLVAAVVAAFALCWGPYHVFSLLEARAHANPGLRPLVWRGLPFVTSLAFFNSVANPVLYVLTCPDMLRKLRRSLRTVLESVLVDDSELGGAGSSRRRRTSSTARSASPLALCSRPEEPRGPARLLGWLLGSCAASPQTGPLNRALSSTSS
# [2] = Intrinsic clearance in rat hepatocytes assessed per 1 x 10^6 cells
# [3] = Intrinsic clearance in human liver microsomes
# [4] = Lipophilicity, log D of the compound at pH 7.4; settings: buffer
# [5] = molecular target: T1, Prostaglandin D2 receptor 2; assay: Antagonist activity at human CRTh2 receptor expressed in HEK cells assessed as inhibition of PGD2-induced calcium flux; type: functional, cell-based, HEK293
# In short: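 PGD2-driven Ca2+ flux in HEK cells transfected with human CRTh2, read as antagonism of the response.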
# [6] = molecular target: T2, Prostaglandin D2 receptor 2 (Homo sapiens) (UniProt Q9Y5Y4); assay: Displacement of [3H]-PGD2 from CRTh2 receptor at 10 uM by scintillation proximity assay
# T2 sequence (whole entry): T1 sequence (Q9Y5Y4 whole entry)
# In short: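 Scintillation proximity binding with [3H]-PGD2 as radioligand; reported values are means of more than 2 measurements.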
# [7] = molecular target: T2, Prostaglandin D2 receptor 2 (Homo sapiens); assay: Partial agonist activity at human CRTh2 receptor expressed in HEK cells assessed as stimulation of calcium flux; type: functional, cell-based; settings: HEK293
# [8] = molecular target: T2, Prostaglandin D2 receptor 2 (Homo sapiens); settings: HEK293, 10 uM
pIC50 [1],hepatocyte CLint [2] [µL/min/1e6 cells],microsomal CLint ([3]; liver microsomes) [µL/min/mg],Compound,other results
6.90,,,N#Cc1ccc(-c2cc(C(F)(F)F)ccc2OCC(=O)O)cc1,
9.22,5,10,CS(=O)(=O)c1ccc(-c2cc(Cl)ccc2OCC(=O)O)c(Cl)c1,
6.53,,,CCS(=O)(=O)c1ccc(-c2cc(Cl)ccc2OCC(=O)O)c(C(F)(F)F)c1,
8.80,23,< 3,CCS(=O)(=O)c1ccc(-c2cc(C(F)(F)F)ccc2O[C@H](C)C(=O)O)c(C)c1,
9.70,< 3,,Cc1ccc(C#N)cc1-c1cc(C(F)(F)F)ccc1OCC(=O)O,logD [4]: 0.2; microsomal CLint ([3]; microsomes): < 3 µL/min/mg
6.50,7,< 3,O=C(O)COc1ccc(Br)cc1-c1ccccc1,pIC50 [5]: 6.80
,,,O=C(O)COc1ccccc1-c1ccccc1,inhibition [6]: 41%
5.25,29,< 3,CCS(=O)(=O)c1ccc(-c2cc(C(F)(F)F)ccc2OCC(N)=O)c(C)c1,logD [4]: 2.8
8.05,,,CCSc1ccc(-c2cc(C(F)(F)F)ccc2OCC(=O)O)cc1,
9.40,< 3,< 3,Cc1cc(N(C)S(C)(=O)=O)ccc1-c1cc(C(F)(F)F)ccc1OCC(=O)O,
9.52,< 5,< 3,CCS(=O)(=O)c1ccc(-c2cc(C(F)(F)F)ccc2OCC(=O)O)c(Cl)c1,
6.60,,,O=C(O)COc1ccc(Cl)cc1-c1ccccc1,
6.27,6,< 3,CS(=O)(=O)c1ccc(OCC(=O)O)c(-c2ccccc2)c1,Activity [7]: Active
9.22,< 5,< 3,C[C@@H](Oc1ccc(C(F)(F)F)cc1-c1cccc(C#N)c1)C(=O)O,
8.82,< 3,7,CCS(=O)(=O)c1ccc(-c2cc(Cl)ccc2OCC(=O)O)c(Cl)c1,
8.39,,,CCS(=O)(=O)c1ccc(-c2cc(Cl)ccc2OCC(=O)O)c(C)c1,
6.60,,,O=C(O)COc1ccc([N+](=O)[O-])cc1-c1ccccc1,pIC50 [5]: 6.75
5.40,,,CCS(=O)(=O)c1ccc(-c2cc(C(F)(F)F)ccc2OC(C)(C)C(=O)O)c(C)c1,
8.60,25,< 4,CCS(=O)(=O)c1ccc(-c2cc(C(F)(F)F)ccc2CCC(=O)O)c(C)c1,
6.10,< 3,12,Cc1ccc(OCC(=O)O)c(-c2ccccc2)c1,pIC50 [5]: 6.15
8.10,4,,CCS(=O)(=O)c1ccc(-c2cc(Cl)ccc2OCC(=O)O)c(F)c1,microsomal CLint ([3]; microsomes): < 3 µL/min/mg
8.70,20,,O=C(O)COc1ccc(C(F)(F)F)cc1-c1ccccc1-c1ccccc1,logD [4]: 1.4; microsomal CLint ([3]; microsomes): < 3 µL/min/mg

pIC50 [1],hepatocyte CLint [2] [µL/min/1e6 cells],microsomal CLint ([3]; liver microsomes) [µL/min/mg],Compound,other results
8.66,,,CN(c1ccc(-c2cc(F)ccc2OCC(=O)O)c(Cl)c1)S(C)(=O)=O,
6.05,,,CCS(=O)(=O)c1ccc(-c2cc(C(F)(F)F)ccc2OCc2nnn[nH]2)c(C)c1,
5.75,,,O=C(O)COc1ccc(-c2nccs2)cc1-c1ccccc1,pIC50 [5]: 6.30
8.89,18,9,CCN(CC)S(=O)(=O)c1ccc(-c2cc(C(F)(F)F)ccc2OCC(=O)O)cc1,logD [4]: 0.7
6.90,13,6,O=C(O)COc1ccc(C(F)(F)F)cc1-c1ccc2c(c1)CCS2(=O)=O,
6.45,10,,CCS(=O)(=O)c1ccc(-c2cc(C(F)(F)F)ccc2O[C@@H](C)C(=O)O)c(C)c1,
10.00,,,CN(c1ccc(-c2cc(C(F)(F)F)ccc2OCC(=O)O)c(Cl)c1)S(C)(=O)=O,
8.00,9,6,CCCCOc1ccccc1-c1cc(C(F)(F)F)ccc1OCC(=O)O,
,13,,CCc1ccc(OCC(=O)O)c(-c2ccc(S(C)(=O)=O)cc2)c1,microsomal CLint ([3]; microsomes): < 3 µL/min/mg
7.72,< 3,7,CCS(=O)(=O)c1ccc(-c2cc(Cl)ccc2OCC(=O)O)cc1,
> 9.40,< 3,< 3,N#Cc1cccc(-c2cc(C(F)(F)F)ccc2OCC(=O)O)c1,logD [4]: 0.1
9.70,< 3,,N#Cc1ccc(F)c(-c2cc(C(F)(F)F)ccc2OCC(=O)O)c1,microsomal CLint ([3]; microsomes): < 4 µL/min/mg
6.60,47,12,COc1ccc(-c2cc(C(F)(F)F)ccc2OCC(=O)O)cc1,logD [4]: 0.3
6.75,,,CCC(Oc1ccc(C(F)(F)F)cc1-c1ccc(S(=O)(=O)CC)cc1C)C(=O)O (centres undefined),logD [4]: 0.3
7.44,< 3,< 3,CS(=O)(=O)c1ccc(-c2cc(C(F)(F)F)ccc2OCC(=O)O)cc1,Activity [7]: Active
9.10,< 3,13,CN(c1ccc(-c2cc(C(F)(F)F)ccc2OCC(=O)O)cc1)S(C)(=O)=O,
9.70,,,CS(=O)(=O)c1ccc(-c2cc(C(F)(F)F)ccc2OCC(=O)O)c(Cl)c1,
7.30,< 3,11,O=C(O)COc1ccc(C(F)(F)F)cc1-c1ccc(Cl)cc1,logD [4]: 0.9
5.05,64,< 3,Nc1ccc(OCC(=O)O)c(-c2ccccc2)c1,inhibition [8]: 17%
7.25,< 3,12,CCS(=O)(=O)c1cccc(-c2cc(C(F)(F)F)ccc2OCC(=O)O)c1,
6.45,< 3,6,N#Cc1ccc(OCC(=O)O)c(-c2ccccc2)c1,pIC50 [5]: 6.60
9.22,< 3,< 3,CCS(=O)(=O)c1ccc(-c2cc(C(F)(F)F)ccc2O[C@H](C)C(=O)O)c(Cl)c1,logD [4]: 0
